The source of these data is ChEMBL document CHEMBL2440036, “3-[2-(Aminomethyl)-5-[(pyridin-4-yl)carbamoyl]phenyl] benzoates as soft ROCK inhibitors” (Bioorg Med Chem Lett, 2013).

In data set [1] the target is Rho-associated protein kinase 2 (Homo sapiens, UniProt O75116). Kind of data set: Inhibition of ROCK2 (unknown origin) using long S6 kinase peptide as substrate by radiometric assay.
Data set [2] is described as follows: Inhibition of ROCK in rat A7r5 cells assessed as inhibition of MLC phosphorylation by direct ELISA. The data set is classed as cell-based.
Data set [3] is described as follows: Drug degradation in human plasma after 60 mins by LC-MS/MS analysis. The data set is classed as ADME, cell-free. The note with it: read-out: Drug degradation.
A short description of data set [4]: Half life in human plasma by LC-MS/MS analysis. The data set is classed as ADME, cell-free.
The nature of data set [5]: Stability of the compound in PBS buffer at pH 7.4. The data set is classed as physicochemical.
A short description of data set [6]: Apparent permeability of the compound at 10 uM after 5 hrs by PAMPA. The data set is classed as ADME.
Data set [7] in a line: Drug degradation in sclera of New Zealand white rabbit assessed as specific hydrolytic activity at 20 uM after 4 hrs by LC-MS/MS analysis. The data set is classed as ADME, tissue-based, Oryctolagus cuniculus. Put shortly:
(§1)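 Test compound was incubated with ocular tissues from ocular normotensive New Zealand White rabbits, and its degradation rate was followed. Specific hydrolytic activity (pmol min-1 mg-1) was calculated by normalizing the degradation rate to tissue weight. Aqueous humor half-life refers to undiluted aqueous humor.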

Data set [8] can be described thus: Half life in aqueous humor of New Zealand white rabbit assessed as specific hydrolytic activity at 20 uM by LC-MS/MS analysis. The data set is classed as ADME, tissue-based, Oryctolagus cuniculus, Aqueous humor of eyeball. The method in brief:
as §1

The test system of data set [9] is Oryctolagus cuniculus. Description: Reduction of IOP in New Zealand white rabbit eye administered topically after 6 hrs relative to vehicle-treated control. The data set is classed as functional.
The nature of data set [10]: Drug degradation in conjunctiva of New Zealand white rabbit assessed as specific hydrolytic activity at 20 uM after 4 hrs by LC-MS/MS analysis. The data set is classed as ADME, tissue-based, Oryctolagus cuniculus. The method in brief: as §1
The species named for data set [11] is Oryctolagus cuniculus. Kind of data set: Toxicity in New Zealand white rabbit assessed as hyperemia. To be noted: in vivo. The data set is classed as organism-based.
Data set [12] deals with Oryctolagus cuniculus. Kind of data set: Reduction of IOP in New Zealand white rabbit eye administered topically after 3 hrs relative to baseline. The arrangement: scale not given: the % may be the effect or the level left. The data set is classed as functional.
Data set [13] in a line: Drug degradation in aqueous humor of New Zealand white rabbit assessed as specific hydrolytic activity at 20 uM after 4 hrs by LC-MS/MS analysis. The data set is classed as ADME, tissue-based, Oryctolagus cuniculus, Aqueous humor of eyeball. Put shortly: as §1
Data set [14] can be described thus: Drug degradation in cornea of New Zealand white rabbit assessed as specific hydrolytic activity at 20 uM after 4 hrs by LC-MS/MS analysis. The data set is classed as ADME, tissue-based, Oryctolagus cuniculus. Put shortly: as §1
Data set [15] in a line: Drug degradation in vitreous humor of New Zealand white rabbit assessed as specific hydrolytic activity at 20 uM after 4 hrs by LC-MS/MS analysis. The data set is classed as ADME, tissue-based, Oryctolagus cuniculus. Put shortly:
as §1

The source made the active and inactive calls. The calls are words filed in the database; no cut-off is given here. Some results are limits rather than exact numbers.

Rho-associated protein kinase 2, sequence (O75116 whole entry): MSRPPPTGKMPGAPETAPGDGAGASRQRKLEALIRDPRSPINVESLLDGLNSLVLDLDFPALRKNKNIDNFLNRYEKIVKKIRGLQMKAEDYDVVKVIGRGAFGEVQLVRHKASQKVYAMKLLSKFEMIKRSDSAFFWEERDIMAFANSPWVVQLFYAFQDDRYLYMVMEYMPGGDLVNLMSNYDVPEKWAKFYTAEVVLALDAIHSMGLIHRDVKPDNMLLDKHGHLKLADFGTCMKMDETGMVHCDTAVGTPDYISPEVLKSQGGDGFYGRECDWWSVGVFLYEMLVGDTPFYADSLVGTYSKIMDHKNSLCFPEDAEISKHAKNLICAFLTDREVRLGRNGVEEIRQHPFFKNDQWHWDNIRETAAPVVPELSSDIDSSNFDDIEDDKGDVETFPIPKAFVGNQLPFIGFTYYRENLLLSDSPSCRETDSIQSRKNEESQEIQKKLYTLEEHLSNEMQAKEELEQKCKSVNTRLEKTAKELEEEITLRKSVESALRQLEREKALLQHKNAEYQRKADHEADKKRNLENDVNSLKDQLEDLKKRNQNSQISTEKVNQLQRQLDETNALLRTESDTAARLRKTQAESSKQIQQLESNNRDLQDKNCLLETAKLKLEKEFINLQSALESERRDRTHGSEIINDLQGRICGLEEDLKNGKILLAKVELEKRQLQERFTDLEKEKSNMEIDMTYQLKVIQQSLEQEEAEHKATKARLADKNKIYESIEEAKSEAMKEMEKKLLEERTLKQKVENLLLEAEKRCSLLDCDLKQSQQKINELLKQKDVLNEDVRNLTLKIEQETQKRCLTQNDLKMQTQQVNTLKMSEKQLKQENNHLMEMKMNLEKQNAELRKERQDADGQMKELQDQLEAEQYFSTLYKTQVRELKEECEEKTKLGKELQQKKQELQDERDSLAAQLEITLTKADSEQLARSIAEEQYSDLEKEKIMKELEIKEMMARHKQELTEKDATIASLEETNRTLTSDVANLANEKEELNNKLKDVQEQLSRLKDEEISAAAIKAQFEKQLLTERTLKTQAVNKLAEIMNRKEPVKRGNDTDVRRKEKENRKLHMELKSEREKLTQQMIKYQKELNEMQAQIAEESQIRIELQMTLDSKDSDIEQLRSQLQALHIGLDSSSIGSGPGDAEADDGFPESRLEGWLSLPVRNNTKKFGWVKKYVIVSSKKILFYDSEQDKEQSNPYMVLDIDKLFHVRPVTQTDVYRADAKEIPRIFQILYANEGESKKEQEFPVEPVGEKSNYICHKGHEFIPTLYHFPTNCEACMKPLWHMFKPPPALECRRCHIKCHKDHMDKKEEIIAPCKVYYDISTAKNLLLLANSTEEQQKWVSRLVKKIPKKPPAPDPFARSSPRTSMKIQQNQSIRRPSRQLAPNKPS

`CC(N)c1ccc(C(=O)Nc2ccncc2)cc1-c1ccc(F)cc1` (stereo not given): the IC50 in [1] is 1.2 nM. In [2], the EC50 is 6.1 nM. In addition, the metabolised at 1 h in data set [3] is under 5%. The half-life in data set [4] was over 120 min.
In the case of `COCCCOC(=O)c1cccc(-c2cc(C(=O)Nc3ccncc3)ccc2CN)c1`, the Stability entry in data set [5] is on record as “Stable”. Besides, the IC50 in data set [1] worked out at 1.5 nM. In [2], the EC50 is 28 nM. Besides, in data set [4], the half-life was determined as 26 min.
`NCc1ccc(C(=O)Nc2ccncc2F)cc1-c1cccc(C(=O)Oc2ccccc2)c1`: the Stability entry in [5] is “Stable”. This compound registered an IC50 in [1] of 6.2 nM. Besides, the half-life in data set [4] turned out to be 7 min.
In the case of `NCc1ccc(C(=O)Nc2ccncc2F)cc1-c1cccc(C(=O)OC2CCCOC2)c1` (stereo not given), the Stability entry in data set [5] was “Stable”. Further, 8.7 nM corresponded to half-maximal inhibition in [1] (IC50). In addition, the half-life in data set [4] turned out to be 18 min.
For `COC(=O)c1ccc(-c2cc(C(=O)Nc3ccncc3)ccc2CN)cc1`, the IC50 in data set [1] is 102 nM.
As to `NCc1ccc(C(=O)Nc2ccncc2)cc1-c1cccc(C(=O)OCC2CCCCC2)c1`, the Stability entry in data set [5] is reported as “Stable”. Moreover, in data set [1], the IC50 was determined as 48 nM. In addition, in data set [4], the half-life stood at 99 min.
Taken in the same sequence, the figures for `CCCCOC(=O)c1cccc(-c2cc(C(=O)Nc3ccncc3)ccc2CN)c1` were “Stable”, 5.5 nM and 22 min.
For the compound `COCCOC(=O)c1cccc(-c2cc(C(=O)Nc3ccncc3)ccc2CN)c1`, the Stability result in data set [5] is listed as “Stable”. Moreover, in data set [1], the IC50 is 3.6 nM. Further, the concentration giving a half-maximal response (EC50) in data set [2] was 170 nM. The compound also yielded a half-life in data set [4] of 12 min.
For the compound `NCc1ccc(C(=O)Nc2ccncc2F)cc1-c1cccc(C(=O)OCC2CC2)c1`, in data set [5], the Stability result is given as “Stable”. Moreover, the half-maximal inhibitory concentration (IC50) in [1] amounted to 2.7 nM. The same compound gave a half-life in [4] of 18 min.
For the compound `COC(=O)c1cccc(-c2cc(C(=O)Nc3ccncc3)ccc2CN)c1`, in [5], the Stability entry is recorded as “Stable”. Besides, the IC50 in data set [1] is 2.9 nM. Besides, the half-maximal effective concentration (EC50) in data set [2] stood at 8 nM. Further, the half-life in [4] stood at 91 min.
`C[C@@H](N)[C@H]1CC[C@H](C(=O)Nc2ccncc2)CC1` [Y-27632]: the EC50 in [2] stood at 200 nM. Also, in data set [3], the metabolised at 1 h was under 5%. For the same compound, in data set [4], the half-life is over 120 min.
For `COC(=O)c1cccc(-c2cc(C(=O)Nc3ccncc3F)ccc2CN)c1`, in data set [5], the Stability result was “Stable”. Also, the midpoint of inhibition in data set [1], the IC50, lay at 7.8 nM. In addition, the concentration giving a half-maximal response (EC50) in data set [2] stood at 130 nM. Besides, the half-life in data set [4] came out at 65 min.
Regarding `CCCOC(=O)c1cccc(-c2cc(C(=O)Nc3ccncc3)ccc2CN)c1`, the Stability result in [5] is “Stable”. Besides, the midpoint of inhibition in data set [1], the IC50, lay at 1.4 nM. Also, the EC50 in [2] came out at 9.1 nM. Further, the half-life in data set [4] came to 18 min.
`CC(C)OCCOC(=O)c1cccc(-c2cc(C(=O)Nc3ccncc3F)ccc2CN)c1`: the Stability entry in [5] is given as “Stable”. This compound showed a half-inhibitory concentration (IC50) in [1] of 37 nM. The half-life in data set [4] was 6 min.
With `NCc1ccc(C(=O)Nc2ccncc2F)cc1-c1cccc(C(=O)OCCO)c1`, in data set [5], the Stability entry is “Stable”. For the same compound, the IC50 in data set [1] is 1.4 nM. In addition, in [4], the half-life is 81 min.
Take `NCc1ccc(C(=O)Nc2ccncc2)cc1-c1cccc(C(=O)O)c1`: in data set [6], the Papp at 5 h, 10 µM was under 0.01 ×10⁻⁶ cm/s. In [1], the midpoint of inhibition, the IC50, lay at 167 nM. Also, the 50% effective concentration (EC50) in data set [2] is over 1000 nM. For the same compound, the metabolised at 1 h in [3] is under 5%. In data set [4], this compound yielded a half-life of over 120 min.
Regarding `NCc1ccc(C(=O)Nc2ccncc2)cc1-c1cccc(C(=O)OC2CCCCC2)c1`, in data set [5], the Stability entry was “Unstable”. This compound yielded a half-maximal inhibitory concentration (IC50) in data set [1] of 20 nM. For the same compound, the half-life in [4] is over 120 min.
Taken in the same sequence, the figures for `CCCCCCOC(=O)c1cccc(-c2cc(C(=O)Nc3ccncc3)ccc2CN)c1` were “Stable”, 22 nM and 50 min.
Taken in the same sequence, the figures for `CCCCCOC(=O)c1cccc(-c2cc(C(=O)Nc3ccncc3)ccc2CN)c1` were “Stable”, 4.9 nM and 58 min.
Take `NCc1ccc(C(=O)Nc2ccncc2F)cc1-c1cccc(C(=O)OCC2CCCC2)c1`: the Stability entry in data set [5] is reported as “Stable”. The same compound displayed an IC50 in data set [1] of 13 nM. In data set [2], the concentration giving a half-maximal response (EC50) amounted to 52 nM. Moreover, the half-life in [4] was 17 min.
For the compound `NCc1ccc(C(=O)Nc2ccncc2F)cc1-c1cccc(C(=O)O)c1`, the apparent permeability coefficient (Papp) at 5 h, 10 µM in data set [6] was under 0.01 ×10⁻⁶ cm/s. For the same compound, the IC50 in data set [1] is 55 nM. Besides, the EC50 in [2] is over 1000 nM. The metabolised at 1 h in data set [3] was under 5%. In addition, the half-life in data set [4] was over 120 min.
As to `CCOC(=O)c1cccc(-c2cc(C(=O)Nc3ccncc3)ccc2CN)c1`, in data set [5], the Stability entry is “Stable”. The compound also came in with a concentration for half-maximal inhibition (IC50) in data set [1] of under 1 nM. Besides, the half-life in [4] is 41 min.
Taken in the same sequence, the figures for `NCc1ccc(C(=O)Nc2ccncc2F)cc1-c1cccc(C(=O)OCC2CCC2)c1` were “Stable”, 4.3 nM and 13 min.
On to `NCc1ccc(C(=O)Nc2ccncc2)cc1-c1cccc(C(=O)OCc2ccccc2)c1`, for which, in data set [5], the Stability entry was “Stable”. For the same compound, in data set [1], the IC50 turned out to be 45 nM. In [4], this compound registered a half-life of 64 min.
Consider `NCc1ccc(C(=O)Nc2ccncc2F)cc1-c1cccc(C(=O)OCC2CCCO2)c1` (stereo not given), for which the Drug degradation is 1 pmol/min/mg in data set [7]; 1.52 pmol/min/mg in [10]; 0.12 pmol/min/mg in data set [13]; 2.71 pmol/min/mg in data set [14]; 0.22 pmol/min/mg in data set [15]. In [5], the Stability entry is given as “Stable”. Further, the half-life at 20 µM in data set [8] was 116 min. For the same compound, in the data set on Oryctolagus cuniculus [9], the result was Active. The Activity with Oryctolagus cuniculus [9] (record 2) was 0.5%; in the data set listed under Oryctolagus cuniculus [11], “Non-toxic”; in the data set with Oryctolagus cuniculus [12] it was 28.7%. For the same compound, in data set [1], the half-maximal inhibitory concentration (IC50) stood at 2.5 nM. Besides, in data set [2], the EC50 stood at 16 nM. Also, in data set [4], the half-life was under 5 min.
With `NCc1ccc(C(=O)Nc2ccncc2)cc1-c1cccc(C(=O)OCC2CCCC2)c1`, in [5], the Stability entry is reported as “Stable”. The compound also yielded an IC50 in [1] of 5 nM. The EC50 in data set [2] stood at 70 nM. In addition, the half-life in [4] came to 31 min.
In the case of `NCc1ccc(C(=O)Nc2ccncc2F)cc1-c1cccc(C(=O)OCC2CCCCO2)c1` (stereo not given), the Stability result in data set [5] is “Stable”. Further, in [1], half-maximal inhibition (IC50) was put at 12 nM. In data set [4], this compound returned a half-life of 7 min.
In the same order, the values of `CCCOC(=O)c1cccc(-c2cc(C(=O)Nc3ccncc3F)ccc2CN)c1` are “Stable”, 5.1 nM and 19 min.
